Laboratory results taken from ChEMBL document CHEMBL1122432, “Some adenine and adenosine methylene-bridged estrogens” (J Med Chem, 1983).
pIC50, pKi: −log10 of the molar value.

What was measured:
[1] = molecular target: T1, Sulfotransferase 1E1 (Bos taurus, UniProt P19217); assay: Inhibition of bovine estrogen sulfotransferase by the compound
T1 sequence (P19217 whole entry): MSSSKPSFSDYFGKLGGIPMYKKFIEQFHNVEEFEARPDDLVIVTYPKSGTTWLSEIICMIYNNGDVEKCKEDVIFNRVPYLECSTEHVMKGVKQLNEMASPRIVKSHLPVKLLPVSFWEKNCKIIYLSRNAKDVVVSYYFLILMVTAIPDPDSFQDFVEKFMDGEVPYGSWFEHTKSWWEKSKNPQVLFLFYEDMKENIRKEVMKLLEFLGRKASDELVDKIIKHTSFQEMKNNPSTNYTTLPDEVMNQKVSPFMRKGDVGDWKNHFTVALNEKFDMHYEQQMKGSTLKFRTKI
Procedure, shortened: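 Inhibitor was present at a fixed concentration in 90% aqueous Me2SO. Ki values were derived with relationships for competitive inhibitors.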

[2] = system: MCF7; assay: Concentration required for 50% Inhibition of human breast cancer cell line MCF-7; format: functional; settings: read-out: ID50 (the source's name)
Procedure, shortened: (§1)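 Human breast cancer cells were grown in glass vials in medium with 5% calf serum and treated in log phase. Compounds were dissolved in Me2SO and diluted in medium to a final solvent concentration of at most 0.2%. Growth was followed over 2-3 days, or 5 days where noted. IC30 and IC50 are the concentrations giving 30% and 50% growth inhibition. Values average two or more experiments.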

[3] = system: MCF7; assay: Concentration required for 30% Inhibition of human breast cancer cell line MCF-7; format: functional; procedure, shortened: as §1
[4] = system: P388; assay: (§2) Concentration required for 50% Inhibition of P388 murine leukemia cells; format: functional, Mus musculus
Procedure, shortened: (§3)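 Exponentially growing P388 murine leukemia cells were kept in medium with 10% horse serum and 1 μM mercaptoethanol. They were exposed to graded drug levels, and total cell numbers were counted 24 h later. IC50 is the concentration inhibiting growth by 50% over the test period.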

[5] = system: P388; assay: as §2; format: functional; settings: Mus musculus, read-out: ID50 (the source's name); procedure, shortened: as §3
[6] = system: MCF7; assay: Inhibition of human breast cancer cell line MCF-7; format: functional; settings: for pIC50: read-out: ID50 (the source's name)
Procedure, shortened: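 MCF-7 breast cancer cells were grown in sterile glass scintillation vials in medium with 5% calf serum and treated in log phase. Compounds were dissolved in Me₂SO and diluted in medium, with final solvent ≤0.2%. Growth was measured over 2-3 days, or 5 days where footnoted. IC₃₀/IC₅₀ is the concentration inhibiting growth by 30/50% over the test period, averaged from two or more experiments.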

[7] = system: MCF7; assay: Concentration required for 30% Inhibition of human breast cancer cell line MCF-7; NA means no inhibition at -20 concentration; format: functional, cell-based; procedure, shortened: as §1

SMILES	pKi [1]	pIC50 [2]	ID30 [3]	pIC50 [5]	also measured
C[C@]12CC[C@@H]3c4ccc(OCCCCn5cnc6c(N)ncnc65)c([N+](=O)[O-])c4CC[C@H]3[C@@H]1CCC2=O	3.85	5.40	2.1 µM		ID50 [4]: 5 µM
C[C@]12CC[C@@H]3c4ccc(OCCn5cnc6c(N)ncnc65)c([N+](=O)[O-])c4CC[C@H]3[C@@H]1CCC2=O	3.00	5.00	7.8 µM	4.52	
C[C@]12CC[C@@H]3c4ccc(OCCCOC[C@H]5OC(n6cnc7c(N)ncnc76)[C@H](O)[C@@H]5O)c([N+](=O)[O-])c4CC[C@H]3[C@@H]1CCC2=O (stereo not given in full)	4.08	5.19	3.6 µM	4.82	
C[C@]12CC[C@@H]3c4ccc(OP(=O)(O)OP(=O)(O)OC[C@H]5O[C@@H](n6c(Br)nc7c(N)ncnc76)[C@H](O)[C@@H]5OP(=O)(O)O)cc4CC[C@H]3[C@@H]1CCC2=O	6.60				
C[C@]12CC[C@@H]3c4ccc(OCCOC[C@H]5OC(n6cnc7c(N)ncnc76)[C@H](O)[C@@H]5O)c([N+](=O)[O-])c4CC[C@H]3[C@@H]1CCC2=O (stereo not given in full)	4.49	< 5.00	11 µM	4.15	
O=c1[nH]cc(F)c(=O)[nH]1 [FLUOROURACIL]					ID30 [6]: 0.2 µM; pIC50 [6]: 6.52
C[C@]12CC[C@@H]3c4ccc(OCCCn5cnc6c(N)ncnc65)cc4CC[C@H]3[C@@H]1CCC2=O	3.00				ID30 [7]: Not Active
COc1ccc2c(c1[N+](=O)[O-])CC[C@@H]1[C@@H]2CC[C@]2(C)C(=O)CC[C@@H]12					ID30 [6]: >10 µM; pIC50 [6]: < 5.00
C[C@]12CC[C@@H]3c4ccc(OCCCn5cnc6c(N)ncnc65)c([N+](=O)[O-])c4CC[C@H]3[C@@H]1CCC2=O	3.46				ID30 [7]: Not Active
